Screens from PubChem.
Insulin prom act: TRM-6 insulin promoter activation; TRM-6 cells, insulin promoter eGFP reporter, imaging; plate-scaled: unstimulated 0, stimulated control 100; activation, % at 2 µM; hit rate 0.81% among 130,000; AID 1296;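 active means activation at 2 µM above a set limit, confirmed on inspection of the cell images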;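 further: share of cells whose green reporter signal exceeds an intensity cutoff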
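System: human fetal islet-derived TRM-6 cells with tamoxifen-inducible insulin promoter–eGFP reporter; input: seeding density of 1,000 cells per well; buffer or medium: Low-glucose (5.5 mM) medium with tamoxifen; incubation: compound exposure 48 h, 37 °C; measured by: high-content imaging of fixed cells with Hoechst nuclear stain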
A number is an active result; i = inactive; [ ] = dose if it differs, or a comment. This is one part of a sample in which hits are shown more often than they occur.

SMILES	Insulin prom act
COc1ccc(/C(N)=N/OC(=O)Cc2ccc(OC)c(OC)c2)cc1	209.7
Cc1cc(C)cc(OCC(=O)NC2=NCCS2)c1	i
Clc1ccccc1N=C1NN=C(c2cccs2)CS1	i
COc1ccc(CNC(=O)CN2C(=O)C3C4C=CC(C4)C3C2=O)cc1 (stereo not drawn)	i
O=C(NCc1ccc(OC(F)(F)F)cc1)C1CC(c2ccccc2[N+](=O)[O-])=NO1 (stereo not drawn)	i
CCCc1cc(=O)oc2cc(OCC(=O)Nc3cc(C)on3)ccc12	i
COc1ccc(C2C(C(=O)N3CCN(C)CC3)c3cc(OC)c(OC)cc3C(=O)N2C)cc1 (stereo not drawn)	i
CCN(CC)c1ccc(CN2CCCCCC2)cc1	i
COc1cccc(NC(=O)CCc2nc(-c3ccccc3F)no2)c1	i
COc1ccc(C/C(N)=N/OC(C)=O)cc1OC	i
CCN(CCCNC(=O)C1CCN(S(=O)(=O)N2CCOCC2)CC1)c1cccc(C)c1	i
CCCC(=O)Nc1ccc(C(=O)N2CCCC2)cc1	i
CC(=O)Nc1ccc(S(=O)(=O)Nc2ccc3c(c2)C(=O)OC3)cc1	i
CCN(CC)CCCN1C(=O)C(O)=C(C(C)=O)C1c1cccc(OC)c1 (stereo not drawn)	i
Cc1cc(C)c2nc(Cl)c(CN(Cc3ccco3)C(=O)Nc3ccccc3C)cc2c1	i
Nc1nnc(Sc2ncccc2[N+](=O)[O-])s1	i
CCOc1cc2c(cc1C(C)(C)C)NC(=O)CS2	i
COc1cccc(OC)c1C(=O)OCC(=O)NCC(C)C	i
N#Cc1c(Sc2ncc(C(F)(F)F)cc2Cl)nsc1C/C=N\OCc1c(F)cccc1Cl	542.9
O=C(Cn1c(=O)oc2ccccc21)c1ccccc1	i
COc1ccc(CCc2nc(C)ccc2O)cc1	i
Cc1ccc(C(=O)NCCSC(C)(C)C)cc1[N+](=O)[O-]	i
CC(C)CCNC(=O)[C@@H](NC(=O)c1c(F)cccc1F)C(C)C	94
Cc1ccc2c(c1)c(C)c(C)n2CC(O)CN1CCOCC1 (stereo not drawn)	533.3
O=C(Nc1ccc(Br)cc1)c1ccco1	557.1
SMILES	Insulin prom act
COc1ccc(OC(C)C(=O)N2CCOCC2)cc1 (stereo not drawn)	i
CCCC(=O)Nc1ccc(C(=O)Nc2nnc(COCC)s2)cc1	408.3
C=C(C)C1CC=C(C)/C(=N/NC(=O)C2CC2c2ccccc2)C1 (stereo not drawn)	i
Cc1ccccc1CS(=O)(=O)Cc1ccc(C(=O)NCc2cccnc2)o1	i
N#CCC(=O)N1CCCCCC1	i
O=C1c2cccc3cccc(c23)C(=O)N1CC1CCN(S(=O)(=O)c2ccc(F)cc2)CC1	i
COc1cccc(OCC(=O)NNC(=O)C(=O)N2CCCC2)c1	i
CC1CCCCC1NC(=O)/C(C#N)=C/c1ccccc1F (stereo not drawn)	i
COc1ccc(OC)c(C2C3CN(C(C)C)CC=C3C(C#N)=C(N)C2(C#N)C#N)c1 (stereo not drawn)	478.6
COc1ccc(Nc2nc(Nc3ccc(OC)cc3OC)nc(N3CCN(C)CC3)n2)c(OC)c1	317
CCCCOC(=O)C1=C(C)Nc2ncnn2C1c1cccc(OC)c1OC (stereo not drawn)	i
Cc1ccc(OCC(=O)NNC(=O)c2cccnc2)cc1C	i
CCn1c(=O)n(-c2ccc(Cl)cc2)c(=O)c2c3c(sc21)COC(C)(C)C3	i
COC(=O)C1=C(CSc2nc3ccccc3s2)NC(=O)NC1c1ccc(F)cc1 (stereo not drawn)	i
CCCCN1C(=O)C(O)(CC(=O)c2ccccc2OC)c2ccccc21 (stereo not drawn)	i
COc1ccc(N2CCN(C(=O)Cc3ccc(-n4c(=O)[nH]c5ccccc5c4=O)cc3)CC2)cc1	i
CCN(CC)c1ccc(C2NC(=O)NC(C)=C2C(=O)Nc2ccccc2)cc1 (stereo not drawn)	i
CC(C)CNS(=O)(=O)c1ccc(CCC(=O)N2CCN(Cc3ccc4c(c3)OCO4)CC2)cc1	468.8
Cc1ccc(C(=O)NC(C)(COc2nonc2C)COc2nonc2C)cc1	i
O/N=C1\CCCC\C1=C/c1ccccc1	i
CC(C)(C)c1ccc(OCCNC(=O)Cc2ccc(F)cc2)cc1	i
Cc1ccccc1N(CC(=O)O)S(C)(=O)=O	475
CN(C)C(=O)C(NC(=O)c1ccccc1)=C(Cl)Cl	i
Cc1n[nH]c(=S)n1/N=C/c1ccc(OCc2ccc(Cl)cc2)cc1	i
O=C(Nc1cc(S(=O)(=O)N2CCCC2)ccc1OCC(F)(F)F)c1ccc(F)cc1	i
SMILES	Insulin prom act
COc1ccccc1/C=C(\NC(=O)c1ccc(OC)c(OC)c1)C(=O)Nc1cc([N+](=O)[O-])ccc1C	i
COc1ccc(-c2[nH]nc3oc(=O)c(CCO)c(C)c23)cc1	i
O=C(Nn1c(C2CCC2)nc2ccccc2c1=O)c1cccs1	i
COc1ccc(NC(=O)COC(=O)c2ncc(Cl)c(Cl)c2Cl)c(OC)c1	i
CCN(CC(=O)Nc1ccccc1OC)CC(=O)Nc1c(Cl)ccc(C)c1Cl	i
Cc1cc(NC(=O)c2ccc(NC(=O)CC(C)C)cc2)no1	523
CC1(C(=O)O)Oc2cccnc2NC1=O (stereo not drawn)	409
O=C1CCCS(=O)(=O)c2ccccc21	i
O=c1cc(NS(=O)(=O)c2ccccc2)nc(SCc2ccc(Cl)cc2)[nH]1	i
NC(=O)C1CCN(C2CC(=O)N(c3ccc(F)c(Cl)c3)C2=O)CC1 (stereo not drawn)	86
Cc1nnc(NC(=O)CSc2ncnc3c2cnn3-c2ccccc2C)s1	146.7
COc1nc(OCCNC(=O)Nc2ccccc2)nc(N(C)C)n1	i
Clc1ccc(-c2noc(CCCOc3ccccc3)n2)cc1	i
COc1ccc(C2C(C(C)=O)=C(Nc3ccccc3)CC(C)(O)C2C(C)=O)cc1OC (stereo not drawn)	i
CC(=O)c1ccc(NC(=O)Nc2ccccc2)cc1	i
Cc1cc(C)cc(CC(Cc2nc3ccccc3[nH]2)c2nc3ccccc3[nH]2)c1 (stereo not drawn)	i
COc1cccc(NC(=O)C2C3C=CC4(O3)C2C(=O)N(C2CC2)C4C(=O)NC2CCCCC2C)c1 (stereo not drawn)	810
COc1ccc(-n2c(Cc3cccn3C)nnc2SCC(=O)Nc2ccc3c(c2)OCO3)cc1	i
CCOC(=O)c1c(-c2ccccc2)oc2ccc(OC)cc12	i
Cc1ccc(/C=C/C(=O)NCc2ccccn2)o1	i
COc1cc2ccccc2c2c1CCCC2=O	i
Cc1nnc2n(CCc3ccccc3)c(=O)c3c4c(sc3n12)CCCC4	i
COc1ccc(C(=O)n2nc(C)cc2Nc2ccccc2)cc1	i
CCOC(=O)c1cnc(SCC(=O)Nc2sc(C)c(C)c2C#N)nc1N	i
O=S(=O)(Nc1nccs1)c1ccc(Cl)cc1	i
SMILES	Insulin prom act
Cc1cc(C)c(NC(=O)CN2C(=O)NC3(CCCCC3)C2=O)c(C)c1	i
O=c1c2ccccc2sn1-c1cc(S(=O)(=O)N2CCOCC2)ccc1N1CCOCC1	i
O=[N+]([O-])/C=C/c1cn(Cc2ccc(Cl)cc2)c2ccccc12	i
Cc1nn2c3c(cnc2c1-c1ccccc1)C(=O)CC(c1ccco1)C3 (stereo not drawn)	136
c1ccc(CC2CCN(C3=Nc4cccc5cccc3c45)CC2)cc1	83
COC(=O)[C@@H]1CC[C@H](C)[C@@H](c2ccc(C)cc2)N1C(=O)c1ccc(/C=N/OCC[C@@H]2C=C[C@H](OC(C)=O)[C@@H](COC(C)=O)O2)cc1	i
